# Measurements published in ChEMBL document CHEMBL1143606, “3-Aminopyrazole inhibitors of CDK2/cyclin A as antitumor agents. 2. Lead optimization” (J Med Chem, 2005).
# Where “and” joins values, the source holds several entries; their conditions need not be identical. Identical values can stand only once.
# Legend:
# physchem [1] = conditions: aqueous buffer, pH 7
# [2] = rat, plasma
# A2780 [3] = assay: Inhibitory concentration towards human ovarian carcinoma cell line A2780; type: functional, cell-based
# [4] = biological target: Cyclin-dependent kinase 2/cyclin A (Homo sapiens, UniProt P24941); assay: Inhibition of cyclin dependent kinase 2-cyclin A; type: protein-complex assay
# A2780 [5] = assay: Percent inhibition tumor growth of Human ovarian cancer cell A2780 in mice when administered 7.5 mg/kg twice a day for 20 days; type: functional; conditions: Mus musculus, A2780, 480 h
# Procedure, shortened: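 A2780 tumor kept by sc passage of 20-30 mg brei in athymic mice. Fragments implanted sc in left flank of nude mice, 10 mice/group. Dosing began at measurable tumors (mean 0.13 g, day 8). Dosed orally in 50% PEG 400/glucosate. Body weight followed. Data from a single experiment.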
# A2780 [6] = assay: Inhibitory concentration towards Human ovarian carcinoma cell line A2780; type: functional, cell-based
# [7] = biological target: T1, Cyclin-dependent kinase 1/cyclin B (Homo sapiens, UniProt P06493); assay: Inhibition of cyclin dependent kinase 1-cyclin B (n=6); type: protein-complex assay
# Procedure, shortened: (§1)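 IC50 from at least two independent experiments; value is the mean of IC50s obtained by nonlinear least-squares regression fitting. Coefficient of variation of the mean 10% to 24%. GSK-3β belonged to a panel of 30 serine-threonine and tyrosine kinases.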
# HCT-116 = assay: Inhibitory concentration towards HCT 116 human colon cancer cell line; type: functional, cell-based
# [8] = biological target: T2, Cyclin-dependent kinase 2/cyclin E (Homo sapiens, UniProt P24941); assay: Inhibition of cyclin dependent kinase 2-cyclin E (n=6); type: protein-complex assay
# Procedure, shortened: as §1
# [9] = Inhibition of glycogen synthase kinase-3 beta (n=13)
# Procedure, shortened: as §1
# HT-29 [10] = assay: Percent of BrdU incorporation in HT-29 cells at 1 uM concentration of compound; type: functional
# [11] = biological target: T3, Cyclin-dependent kinase 4/cyclin D1 (Homo sapiens, UniProt P11802); assay: Inhibition of cyclin-dependent kinase 4-cyclin D1 (n=4); type: protein-complex assay
# T3 sequence (P11802 whole entry): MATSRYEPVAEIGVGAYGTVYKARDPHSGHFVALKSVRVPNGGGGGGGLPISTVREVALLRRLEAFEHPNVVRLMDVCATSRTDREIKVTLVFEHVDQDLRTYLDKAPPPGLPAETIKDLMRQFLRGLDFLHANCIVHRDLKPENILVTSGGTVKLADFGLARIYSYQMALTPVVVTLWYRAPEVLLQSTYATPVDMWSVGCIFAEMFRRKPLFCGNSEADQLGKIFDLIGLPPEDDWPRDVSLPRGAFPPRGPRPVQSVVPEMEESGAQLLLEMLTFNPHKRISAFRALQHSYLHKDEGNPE
# T3 sequence (P24385 whole entry, further chain): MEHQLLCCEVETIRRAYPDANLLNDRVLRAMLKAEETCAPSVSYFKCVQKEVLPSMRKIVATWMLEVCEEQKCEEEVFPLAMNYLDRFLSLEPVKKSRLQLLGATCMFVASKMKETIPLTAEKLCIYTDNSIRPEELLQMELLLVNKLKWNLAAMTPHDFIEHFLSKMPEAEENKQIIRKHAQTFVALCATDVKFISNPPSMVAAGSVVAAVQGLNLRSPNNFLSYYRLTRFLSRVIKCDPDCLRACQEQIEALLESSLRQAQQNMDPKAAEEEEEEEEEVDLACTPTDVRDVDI
# Procedure, shortened: as §1
# HT-29 [12] = assay: Percent of BrdU incorporation in HT-29 cells at 3 uM concentration of compound; type: functional
# HT-29 [13] = assay: Inhibitory concentration towards human colon cancer HT-29 cell line; type: functional, cell-based
# [14] = biological target: Cyclin-dependent kinase 5/CDK5 activator 1 (Homo sapiens, UniProt Q00535); assay: Inhibition of cyclin-dependent kinase 5 p25 alpha (n=4); type: protein-complex assay
# Chain of Cyclin-dependent kinase 5/CDK5 activator 1 (Q00535 whole entry): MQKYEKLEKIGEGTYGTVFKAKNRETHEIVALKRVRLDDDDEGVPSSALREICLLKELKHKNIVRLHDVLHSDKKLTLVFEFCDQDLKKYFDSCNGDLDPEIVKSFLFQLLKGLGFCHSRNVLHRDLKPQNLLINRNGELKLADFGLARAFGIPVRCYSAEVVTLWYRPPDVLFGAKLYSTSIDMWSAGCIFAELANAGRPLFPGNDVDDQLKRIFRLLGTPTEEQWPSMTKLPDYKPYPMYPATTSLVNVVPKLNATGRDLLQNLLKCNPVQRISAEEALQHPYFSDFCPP
# Chain of Cyclin-dependent kinase 5/CDK5 activator 1 (Q15078 whole entry, further chain): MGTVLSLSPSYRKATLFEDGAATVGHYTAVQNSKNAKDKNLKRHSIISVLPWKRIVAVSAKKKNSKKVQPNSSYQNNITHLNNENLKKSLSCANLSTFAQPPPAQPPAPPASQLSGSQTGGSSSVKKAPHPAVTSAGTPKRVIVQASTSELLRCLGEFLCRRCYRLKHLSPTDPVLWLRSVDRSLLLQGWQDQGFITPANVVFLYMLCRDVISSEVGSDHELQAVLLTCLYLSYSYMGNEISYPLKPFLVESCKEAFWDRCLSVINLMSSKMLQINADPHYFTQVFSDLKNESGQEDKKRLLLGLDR
# Procedure, shortened: as §1
# [15] = biological target: T2, Cyclin-dependent kinase 2/cyclin E; assay: Inhibition of cyclin dependent kinase 2-cyclin E (n=4); type: protein-complex assay
# Procedure, shortened: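 Kinase inhibition assay run by a previously reported method. IC50 is the mean of values from nonlinear least-squares regression fits, with at least two independent experiments per compound. Coefficient of variation of the mean was 10% to 24%.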
# [16] = Half-life of compound in plasma of CD-1 mice upon o.s. dose; type: ADME, cell-free; conditions: CD-1, mouse, po
# Procedure, shortened: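 Mice dosed orally at 10 mg/kg in PEG 400/glucosate vehicle (preliminary PK, with iv and oral legs); plasma terminal half-life determined.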
# [17] = Inhibition of glycogen synthase kinase-3 beta (n=6)
# Procedure, shortened: as §1
# physchem [18] = conditions: aqueous buffer
# HT-29 [19] = assay: Percent of BrdU incorporation in Brdu positive HT-29 cells at 3 uM concentration of compound; type: functional, Homo sapiens
# [20] = mouse, in vivo
# [21] = biological target: T1, Cyclin-dependent kinase 1/cyclin B; assay: Inhibition of cyclin dependent kinase 1-cyclin B (n=4); type: protein-complex assay
# Procedure, shortened: as §1
# [22] = mouse, in vivo; remark: listed apart in the source
# [23] = biological target: T3, Cyclin-dependent kinase 4/cyclin D1; assay: Inhibition of cyclin-dependent kinase 4-cyclin D1 (n=2); type: protein-complex assay
# Procedure, shortened: as §1
# [24] = mouse, in vivo, iv
# HT-29 [25] = assay: Percent of BrdU incorporation in Brdu positive HT-29 cells at 1 uM concentration of compound; type: functional, Homo sapiens
Structure (SMILES),solubility (physchem [1]) [µM],Binding [2],IC50 (A2780 [3]) [µM],IC50 [4] [nM],other results
O=C(Cc1ccc2ccccc2c1)Nc1cc(C2CC2)n[nH]1,22,99%,,,
COC(C(=O)Nc1cc(C2CC2)[nH]n1)c1ccccc1 (configuration not stated),,,,5000,
CO[C@H](C(=O)Nc1cc(C2CC2)n[nH]1)c1ccccc1,,,,2000,
O=C(Nc1cc(C2CC2)n[nH]1)C(=O)c1ccccc1,,,,2600,
CC(C(=O)Nc1cc(C2CC2)[nH]n1)c1ccc(N2CCCC2)cc1 (configuration not stated),3,96%,0.37,,
C[C@H](C(=O)Nc1cc(C2CC2)[nH]n1)c1ccc(N2Cc3ccccc3C2=O)cc1,5,,1.02,2,
O=C(Nc1cc(C2CC2)[nH]n1)C(F)c1ccccc1 (configuration not stated),,,,99,
CC(C(=O)Nc1cc(C2CC2)[nH]n1)c1ccc(N2CCCCC2=O)cc1 (configuration not stated),,,> 10,240,
CC(C(=O)Nc1cc(C2CC2)[nH]n1)c1ccc(N2CCN(Cc3ccccc3)C2=O)cc1 (configuration not stated),,,,1450,
C[C@@H](C(=O)Nc1cc(C2CC2)[nH]n1)c1ccc(N2Cc3ccccc3C2=O)cc1,51,,,170,
CC(C(=O)Nc1cc(C2CC2)[nH]n1)c1ccc(N2C(=O)CCC2c2ccccc2)cc1 (configuration not stated),50,97%,15.3,200,
O=C(Nc1cc(C2CC2)[nH]n1)C(c1ccccc1)c1ccccc1,,,,> 10000,
CC(C(=O)Nc1cc(C2CC2)[nH]n1)c1ccc(-n2cc[nH]c2=O)cc1 (configuration not stated),233,74%,6.98,11,
N[C@H](C(=O)Nc1cc(C2CC2)[nH]n1)c1ccccc1,,,,960,
CC(C(=O)Nc1cc(C2CC2)[nH]n1)c1ccc(N2CC(=O)NC2=O)cc1 (configuration not stated),201,67%,4.54,17,
CC(C(=O)Nc1cc(C2CC2)[nH]n1)c1ccccc1 (configuration not stated),,,,169,
CC(C(=O)Nc1cc(C2CC2)[nH]n1)c1ccc(N2C(=O)CCC2C)cc1 (configuration not stated),222,67%,6.4,150,
C[C@H](C(=O)Nc1cc(C2CC2)[nH]n1)c1ccc(N2CCCC2)cc1,24,98%,0.22,,
C[C@@H](C(=O)Nc1cc(C2CC2)[nH]n1)c1ccccc1,,,,6000,
CC(C(=O)Nc1cc(C2CC2)[nH]n1)c1ccc(N2Cc3ccccc3C2=O)cc1 (configuration not stated),12,,4.75,13,
C[C@H](C(=O)Nc1cc(C2CC2)[nH]n1)c1ccccc1,,,,84,
CO[C@@H](C(=O)Nc1cc(C2CC2)n[nH]1)c1ccccc1,,,,> 10000,
CC(C(=O)Nc1cc(C2CC2)[nH]n1)c1ccc(N2CCCS2(=O)=O)cc1 (configuration not stated),135,78%,5.24,,
CC(C(=O)Nc1cc(C2CC2)[nH]n1)c1ccc(-n2cn[nH]c2=O)cc1 (configuration not stated),109,58%,8.39,73,
CC(C(=O)Nc1cc(C2CC2)[nH]n1)c1ccc(N2C(=O)CNC2=O)cc1 (configuration not stated),,,> 10,124,

# Second part, led by results:
solubility (physchem [1]) [µM],Binding [2],IC50 (A2780 [3]) [µM],IC50 [4] [nM],Structure (SMILES),other results
220,74%,13.2,455,C[C@@H](C(=O)Nc1cc(C2CC2)[nH]n1)c1ccc(N2CCNC2=O)cc1,
,,0.8,37,C[C@H](C(=O)Nc1cc(C2CC2)[nH]n1)c1ccc(N2CCCC2=O)cc1,inhibition in vivo at 7.5 mg/kg (A2780 [5]): 73%; IC50 (A2780 [6]): 744 nM; IC50 [7]: 208 nM; IC50 (HCT-116): 1350 nM; IC50 [8]: 55 nM; IC50 [9]: 732 nM; Brdu positive (HT-29 [10]): 25%; IC50 [11]: > 10 µM; Brdu positive (HT-29 [12]): 4%; IC50 (HT-29 [13]): 639 nM
232,73% and 74%,0.79,20,C[C@H](C(=O)Nc1cc(C2CC2)[nH]n1)c1ccc(N2CCOC2=O)cc1,IC50 [14]: 57 nM; IC50 (A2780 [6]): 716 nM; IC50 [15]: 37 nM; half-life [16]: 3.1 h; IC50 [17]: 406 nM; IC50 (HCT-116): 1130 nM; solubility (physchem [18]): 225 µM; Activity (HT-29 [19]): 0.7%; Vss [20]: 573 mL/kg; IC50 [21]: 243 nM; Clearance [22]: 4.7 mL/min/kg; IC50 [23]: > 10 µM; T1/2 [24]: 2.8 min; Activity (HT-29 [25]): 65%; IC50 (HT-29 [13]): 751 nM
,,1.4,17,C[C@H](C(=O)Nc1cc(C2CC2)[nH]n1)c1ccc(N2CCN(C)C2=O)cc1,
220,72%,,2500,C[C@@H](C(=O)Nc1cc(C2CC2)[nH]n1)c1ccc(N2CCOC2=O)cc1,
222,73%,1.04,25,CC(C(=O)Nc1cc(C2CC2)[nH]n1)c1ccc(N2CCOC2=O)cc1 (configuration not stated),
,,12.2,2500,C[C@@H](C(=O)Nc1cc(C2CC2)[nH]n1)c1ccc(N2CCCC2=O)cc1,
120,57%,5.71,20,CC(C(=O)Nc1cc(C2CC2)[nH]n1)c1ccc(N2CCC(C(N)=O)C2=O)cc1 (configuration not stated),
> 225,74%,1.27,2,C[C@H](C(=O)Nc1cc(C2CC2)[nH]n1)c1ccc(N2CCNC2=O)cc1,
224,74%,2.25,12,CC(C(=O)Nc1cc(C2CC2)[nH]n1)c1ccc(N2CCNC2=O)cc1 (configuration not stated),
,,0.63,169,CC(C(=O)Nc1cc(C2CC2)[nH]n1)c1ccc(N2CCCC2=O)cc1 (configuration not stated),
,,1.68,29,CC(C(=O)Nc1cc(C2CC2)[nH]n1)c1ccc(N2CCN(C)C2=O)cc1 (configuration not stated),
,,,8500,C[C@@H](C(=O)Nc1cc(C2CC2)[nH]n1)c1ccc(N2CCN(C)C2=O)cc1,
